The source of these data is PubChem BioAssay.

The nature of experiment [1]: nonspecific flux increase, KCNQ1-free cells – parental CHO cells, counter-screen for KCNQ1 potentiator project (AID 493006;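 active = duplicate-averaged activation above buffer control mean plus 5 SD of those controls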). The following applies: parental CHO-K1 cells, FluxOR thallium flux, at 10 µM; hits give high values. The essentials:
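Material: parental CHO-K1 cells, FluxOR dye-loaded; Also added: Potassium/thallium depolarization pulse; Schedule: overnight 37 °C plating, 90 min dye, 20 min dark compound; Signal: kinetic FluxOR fluorescence, 10 s baseline, 110 s after stimulus.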

The target in experiment [2] is Potassium voltage-gated channel subfamily KQT member 1 (Homo sapiens) (UniProt P51787). The experiment is described as follows: enhancement of KCNQ1 channel thallium flux – FluxOR thallium flux, CHO cells, duplicates, confirmation (AID 493007;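 active = potentiation averaged over duplicate wells exceeding buffer-only control mean by more than 3 SD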;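 for outcome: cells depolarized by a potassium plus thallium sulfate stimulus after compound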). To be noted: KCNQ1 cell line, FluxOR thallium flux fluorescence, at 10 µM; hits give high values, % of reference activator effect, buffer zero. A digest of the protocol:
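System: KCNQ1-expressing CHO cell line; technique: kinetic thallium influx fluorescence with FluxOR dye, 10 s baseline, 110 s post-stimulus; timing: dye 90 min then compound 20 min, both at room temperature; controls: buffer-only wells as 0% and R-L3 activator as 100%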

For experiment [3], the target named is Potassium voltage-gated channel subfamily KQT member 2 (Rattus norvegicus) (UniProt O88943). The experiment is described as follows: KCNQ2 thallium flux enhancement – KCNQ2-CHO-K1 cells, selectivity assay for KCNQ1 potentiator project (AID 493009;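 active = mean duplicate potentiation above the buffer control mean plus 5 SD of buffer wells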;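 note: assay conditions were tuned for KCNQ1 rather than KCNQ2 modulators; signal is max minus min fluorescence divided by baseline after thallium stimulus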). The following applies: FluxOR thallium flux fluorescence, at 10 µM; hits give high values, scaled: buffer 0, activator control 100.
Sequence of Potassium voltage-gated channel subfamily KQT member 2 (Rattus norvegicus) (O88943 whole entry, looked up): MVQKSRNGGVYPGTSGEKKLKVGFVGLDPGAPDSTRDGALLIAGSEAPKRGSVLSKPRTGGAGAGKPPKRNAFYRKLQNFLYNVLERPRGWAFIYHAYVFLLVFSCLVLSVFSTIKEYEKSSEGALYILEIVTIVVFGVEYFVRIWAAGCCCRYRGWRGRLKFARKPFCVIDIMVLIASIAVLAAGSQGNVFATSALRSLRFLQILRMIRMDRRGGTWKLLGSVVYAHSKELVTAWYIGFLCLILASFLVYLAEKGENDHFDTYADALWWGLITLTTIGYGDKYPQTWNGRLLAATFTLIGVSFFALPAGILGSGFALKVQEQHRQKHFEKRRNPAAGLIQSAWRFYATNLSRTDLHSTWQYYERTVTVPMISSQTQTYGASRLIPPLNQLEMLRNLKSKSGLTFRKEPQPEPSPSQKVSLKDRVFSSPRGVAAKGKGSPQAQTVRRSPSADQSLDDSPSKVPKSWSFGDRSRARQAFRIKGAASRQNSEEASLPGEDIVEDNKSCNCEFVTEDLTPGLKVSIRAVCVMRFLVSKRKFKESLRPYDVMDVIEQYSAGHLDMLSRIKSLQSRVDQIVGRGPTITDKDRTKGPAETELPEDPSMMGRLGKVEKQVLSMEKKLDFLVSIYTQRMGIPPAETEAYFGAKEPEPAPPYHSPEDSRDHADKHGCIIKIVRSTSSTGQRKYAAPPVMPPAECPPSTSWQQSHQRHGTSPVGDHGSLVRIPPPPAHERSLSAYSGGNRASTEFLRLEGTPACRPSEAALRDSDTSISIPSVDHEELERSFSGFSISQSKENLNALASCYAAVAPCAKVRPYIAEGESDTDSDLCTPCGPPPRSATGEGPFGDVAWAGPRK

Experiment [4] concerns the target Potassium voltage-gated channel subfamily KQT member 1 (Homo sapiens) (UniProt P51787). The experiment is described as follows: KCNQ1 activators by electrophysiology – IonWorks patch clamp, KCNQ1-CHO cells, orthogonal assay for KCNQ1 potentiator project, confirmation (AID 493184).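 For current potentiation: percent change of the same well's current before compound addition so 0% = no change.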 The following applies: automated patch clamp current, at 10 µM; hits give high values. The essentials:
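Test system: KCNQ1-expressing CHO cells. Medium: pH 7.4 external bath. Probe or stimulus: voltage step from -90 mV holding to +40 mV, 2,000 ms. Compound: 10 µM final, single point. Detection: automated perforated-patch electrophysiology. Read-out: percent current increase versus pre-compound level. Repeats: two replicates.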

For experiment [5], the target named is Potassium voltage-gated channel subfamily E member 1 (Homo sapiens) + Potassium voltage-gated channel subfamily KQT member 1 (Homo sapiens) (UniProt P15382+P51787). The experiment is described as follows: KCNQ1-E1 channel activation – thallium flux, CHO-K1 KCNQ1/E1 cells, selectivity assay for KCNQ1 potentiator project, confirmation (AID 493186;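 active = mean duplicate activation above the buffer control mean plus 5 SD of those controls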). To be noted: FluxOR thallium flux, at 10 µM; hits give high values. The essentials: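 Material: CHO-K1 cells with KCNQ1/E1 / Timing: dye 90 min, compound 20 min, room temperature / Technique: kinetic thallium-sensitive FluxOR dye fluorescence / Read-out: percent activation scaled between buffer and R-L3 ratio signals / Replicates: tested in duplicate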
Sequence of Potassium voltage-gated channel subfamily E member 1 (Homo sapiens) + Potassium voltage-gated channel subfamily KQT member 1 (Homo sapiens) (P51787 whole entry, looked up): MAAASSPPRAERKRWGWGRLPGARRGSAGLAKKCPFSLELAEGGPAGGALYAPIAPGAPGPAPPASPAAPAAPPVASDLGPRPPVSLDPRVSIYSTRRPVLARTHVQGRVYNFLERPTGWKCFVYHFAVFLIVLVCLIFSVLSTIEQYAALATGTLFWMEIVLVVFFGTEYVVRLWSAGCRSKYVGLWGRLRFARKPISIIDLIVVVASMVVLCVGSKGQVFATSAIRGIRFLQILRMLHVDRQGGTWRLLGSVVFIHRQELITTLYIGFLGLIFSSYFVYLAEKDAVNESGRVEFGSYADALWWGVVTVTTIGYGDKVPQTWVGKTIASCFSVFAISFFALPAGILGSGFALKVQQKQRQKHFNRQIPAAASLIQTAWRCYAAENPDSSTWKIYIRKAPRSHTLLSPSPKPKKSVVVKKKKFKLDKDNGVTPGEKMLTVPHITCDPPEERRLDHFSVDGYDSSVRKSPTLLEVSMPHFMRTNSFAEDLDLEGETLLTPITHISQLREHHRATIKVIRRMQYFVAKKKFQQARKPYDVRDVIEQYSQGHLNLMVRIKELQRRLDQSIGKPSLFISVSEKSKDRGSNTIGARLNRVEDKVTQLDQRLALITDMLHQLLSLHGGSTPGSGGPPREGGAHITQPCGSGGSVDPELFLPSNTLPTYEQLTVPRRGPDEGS

Activity calls are given as the source filed them.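 Rule for the calls, unless noted: active = current rise at least 3 SD above the untreated control mean in each of two repeat wells; inactive = the rest.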

Sequence of Potassium voltage-gated channel subfamily KQT member 1 (Homo sapiens) (P51787 whole entry, looked up): as above

As to `NC(=O)c1ccsc1NC(=O)COC(=O)Cc1ccsc1`, the outcome in experiment [1], in experiment [3], in experiment [4] and in experiment [5] was inactive. Besides, in experiment [2], the potentiation was 182% (active).

As for `O=C(NC(=S)Nc1nc(-c2ccccc2)cs1)c1cccs1`, the outcome in experiment [1], in experiment [3], in experiment [4] and in experiment [5] was inactive. Also, the potentiation in experiment [2] was 38% (active).

Regarding `CCOC(=O)C(C(=O)OCC)C(C(=O)OCC)N1CCOCC1` (stereo not given), the result in experiment [1], in experiment [2], in experiment [4] and in experiment [5] was inactive. Moreover, the potentiation in experiment [3] was 171% (active).

Take `Cc1cc(/C=N/n2cnnc2)c(C)n1-c1cc(Cl)ccc1Cl`: the result in experiment [1], in experiment [2], in experiment [3] and in experiment [5] was inactive. The current potentiation in experiment [4] was 18.5% (active).

Take `CC(=O)Nc1ccc(S(=O)(=O)Nc2nc3ccccc3nc2Nc2ccccc2)cc1`: the result in experiment [1], in experiment [2], in experiment [3], in experiment [4] and in experiment [5] was inactive.

For the compound `O=C(NNC(=O)c1cc(-c2ccccc2)nn1-c1ccccc1)c1ccccc1`, the result in experiment [1], in experiment [2], in experiment [3], in experiment [4] and in experiment [5] was inactive.

Regarding `Cc1ccc(CCNC(=O)C2CC(c3cccc(F)c3)=NO2)cc1` (stereo not given), the outcome in experiment [1], in experiment [2], in experiment [3], in experiment [4] and in experiment [5] was inactive.

In the case of `CCCOc1ccc(C(=O)NNC(=S)NC(=O)c2cc(-c3ccccc3)nc3ccccc23)cc1`, the result in experiment [1], in experiment [3], in experiment [4] and in experiment [5] was inactive. For the same compound, the potentiation in experiment [2] was 23.5% (active).

Regarding `Cc1cc(-c2cccnc2)c(C#N)c(SCC#N)n1`, the outcome in experiment [1], in experiment [2], in experiment [3], in experiment [4] and in experiment [5] was inactive.

As to `S=c1nc[nH]c2c1sc1nc(N3CCOCC3)c3c(c12)CCCC3`, the outcome in experiment [1], in experiment [3], in experiment [4] and in experiment [5] was inactive. For the same compound, the potentiation in experiment [2] was 105% (active).

As for `Cc1ccc(O)c(NC(=S)NC(=O)Cc2ccc(Cl)cc2)c1`, the result in experiment [1], in experiment [4] and in experiment [5] was inactive. Besides, the potentiation is 38% (active) in experiment [2] and 154% (active) in experiment [3].

In the case of `CCC(C)N(C(=O)COC(=O)c1cc([N+](=O)[O-])ccc1N1CCOCC1)C1CCS(=O)(=O)C1` (stereo not given), the result in experiment [1], in experiment [2], in experiment [3], in experiment [4] and in experiment [5] was inactive.

In the case of `CCOc1ccc(NC(=O)c2ccc(N)cc2)cc1`, the outcome in experiment [1], in experiment [2], in experiment [3], in experiment [4] and in experiment [5] was inactive.

Regarding `Cc1ccc(C)c(-n2c3nc(=O)n(C)c(=O)c-3cc3ccccc32)c1`, the outcome in experiment [1], in experiment [2], in experiment [3], in experiment [4] and in experiment [5] was inactive.

As to `CCOC(=O)c1sc(NC(=S)NC(=O)c2ccccc2)nc1C`, the result in experiment [1], in experiment [2], in experiment [3], in experiment [4] and in experiment [5] was inactive.

On to `Cc1ccsc1/C=N/Nc1nc2ccccc2s1`, for which the outcome in experiment [1], in experiment [2], in experiment [3], in experiment [4] and in experiment [5] was inactive.

As for `Cc1cccc(C)c1OCc1cc(C(=O)N(C)Cc2cc(C3CC3)n[nH]2)no1`, the outcome in experiment [1], in experiment [2], in experiment [3], in experiment [4] and in experiment [5] was inactive.

As for `Cc1ccc(C)c(NC(=S)NNC(=O)c2csc3c2CCCC3)c1`, the result in experiment [1], in experiment [3], in experiment [4] and in experiment [5] was inactive. For the same compound, the potentiation in experiment [2] is 20.5% (active).

Take `O=C(NCc1ccccc1)C(=O)Nc1nc(C23CC4CC(CC(C4)C2)C3)cs1`: the result in experiment [1], in experiment [2], in experiment [3], in experiment [4] and in experiment [5] was inactive.

In the case of `COC(=O)N/N=C/c1cc(C)n(-c2ccc(Br)cc2)c1C`, the outcome in experiment [1], in experiment [2], in experiment [3], in experiment [4] and in experiment [5] was inactive.

In the case of `CC(C)CNC(=S)NC(=O)c1ccc([N+](=O)[O-])cc1`, the outcome in experiment [1], in experiment [2], in experiment [3], in experiment [4] and in experiment [5] was inactive.

For `NNc1nc2c(F)cc(F)cc2s1`, the outcome in experiment [1], in experiment [2], in experiment [3], in experiment [4] and in experiment [5] was inactive.

`COC1(c2ccccc2)NC(=S)NN=C1c1ccccc1` (stereo not given): the outcome in experiment [1], in experiment [2], in experiment [3], in experiment [4] and in experiment [5] was inactive.

Turning to `O=C(NCC(c1cccs1)N1CCOCC1)C1CCN(S(=O)(=O)c2cccc(C(F)(F)F)c2)CC1` (stereo not given), the result in experiment [1], in experiment [2], in experiment [3], in experiment [4] and in experiment [5] was inactive.

With `COc1cc(/C=C2\C(=O)N(CCC#N)N=C2C)c(Br)cc1OC(C)C`, the outcome in experiment [1], in experiment [2], in experiment [3], in experiment [4] and in experiment [5] was inactive.

On to `CCc1ccc(NC(=O)/C(C#N)=C/c2ccncc2)cc1`, for which the outcome in experiment [1], in experiment [2], in experiment [3], in experiment [4] and in experiment [5] was inactive.

In the case of `CCOC(=O)c1cc(C)sc1NC(=O)CN1CCN(C(=O)c2ccco2)CC1`, the result in experiment [1], in experiment [3], in experiment [4] and in experiment [5] was inactive. Also, the potentiation in experiment [2] is 17.5% (active).

For `Cn1nnc(NC(=O)C(c2ccccc2)c2ccccc2)n1`, the result in experiment [1], in experiment [2], in experiment [3], in experiment [4] and in experiment [5] was inactive.

`O=C(Nc1nnc(-c2ccco2)o1)c1ccc(Cl)cc1`: the result in experiment [1], in experiment [2], in experiment [4] and in experiment [5] was inactive. Besides, the potentiation in experiment [3] was 148% (active).

In the case of `C=CCn1c(=S)[nH]c2cc(-c3ccccc3)sc2c1=O`, the outcome in experiment [1], in experiment [2], in experiment [3], in experiment [4] and in experiment [5] was inactive.
